Assay results from different studies.
Protocols differ between the studies behind these lines.
Target: Macrophage-stimulating protein receptor (MST1R, Homo sapiens, UniProt Q04912)

| SMILES | test | setting | remaining binding |
| --- | --- | --- | --- |
| c1cncc(-c2cccc(Nc3nccc(NC4CCCCC4)n3)c2)c1 | binding, competition with immobilised ligand | 10 µM | 78% |
| C[C@@H]1CCN(c2nccc(-c3cnn4ncccc34)n2)C1 | binding | 1 µM | 100% |
| COc1ncc2cc3ccccc3nc2c1C#N | cell-free assay, competition with immobilised ligand | 5 µM | 100% |
| O=C(Nc1c[nH]nc1C(=O)NC1CCNCC1)c1cc(F)cc(F)c1 | binding, competition with immobilised ligand | 1 µM | 100% |
| COc1cnc(Nc2cccc(S(N)(=O)=O)c2)nc1N1CCN(c2ccccc2)CC1 | binding, competition with immobilised ligand | 1 µM | 99% |
| O=C(Nc1cccnn1)N1CC(C/C=C/c2cncc(Oc3ccc(C(F)(F)F)cn3)n2)C1 | cell-free assay, competition with immobilised ligand | 1 µM | 100% |
| O=C(c1ccc(Nc2ncc(Cl)c(-c3cc4ccccc4s3)n2)cc1)N1CCC(N2CCCC2)CC1 | binding, competition with immobilised ligand | 1 µM | 56% |
| CNC(=O)[C@@H]1CC[C@@H](n2c(-c3ccc4cnccc4c3)nc3ccc(C(=O)NCc4cccc(C(N)=O)c4)cc32)C1 | binding, competition with immobilised ligand | 1 µM | 87% |
| O=C(NCCCN1CCOCC1)c1ccc(Nc2nccc(-c3cc4ccccc4s3)n2)cc1 | binding, competition with immobilised ligand | 1 µM | 100% |
| CS(=O)(=O)c1cc(C2(NC(=O)c3cncc4c3cnn4-c3ccc(F)cc3)CC2)ccn1 | cell-free assay, competition with immobilised ligand | 1 µM | 83% |
| CN(CCCC(F)(F)F)c1nccc(-c2cnn3ncccc23)n1 | binding | 1 µM | 100% |
| C[C@@H]1CN(c2cc(-c3n[nH]c4ccc(OC5(C)CC5)cc34)ncn2)C[C@H](C)O1 | cell-free assay, competition with immobilised ligand | 0.1 µM | 100% |
| Cc1cnc(Nc2ccc(C(=O)N3CCC(N4CCCC4)CC3)cc2)nc1-c1cc2ccccc2s1 | binding, competition with immobilised ligand | 1 µM | 83% |
| Cc1cnn2ncc(-c3ccnc(N(C)C)n3)c2c1 | binding | 1 µM | 71% |
| C[C@@H](c1ccc(-n2cnc3c(N)ncnc32)cc1)N1CCc2nn(C)c(Cc3ccccc3)c2C1=O | binding, competition with immobilised ligand | 0.1 µM | 83% |
| O=C(O)[C@H]1[C@H](Cn2nnc3ccccc3c2=O)CC[C@@H]1C(=O)c1ccc(OCCC2CCOCC2)cc1 | cell-free assay, competition with immobilised ligand | 1 µM | 96% |
| CC1CCCN1c1nccc(-c2cnn3ncccc23)n1 (stereo not drawn) | binding | 1 µM | 100% |
| CNC(=O)Nc1ccc2c(c1)[C@@]1(CC2)OC(=O)N(CC(=O)N(Cc2ccc(F)cc2)[C@@H](C)C(F)(F)F)C1=O | cell-free assay, competition with immobilised ligand | 1 µM | 100% |
| CN(c1nccc(-c2cnn3ncccc23)n1)C1CC1 | binding | 1 µM | 100% |
| Cc1c[nH]c2nccc(Oc3c(F)cc(Nc4cc(Cl)nc(N)n4)cc3F)c12 | cell-free assay, competition with immobilised ligand | 0.1 µM | 74% |
| N[C@@H]1CCN(c2nccc(-c3cnn4ncccc34)n2)C1 | binding | 1 µM | 100% |
